Source: ChEMBL document CHEMBL1126703, “Synthesis of 2'-deoxyuridine and 5-fluoro-2'-deoxyuridine derivatives and evaluation in antibody targeting studies” (J Med Chem, 1993)
pIC50: −log10 of the molar value. In brackets after ≈: the same amount, converted by molar mass. Several values for one entry are separate records, joined by “and”; a condition that tells them apart may be missing. Equal entries are not always repeated.

Experiments:
Assay type in all cases: functional, cell-based
Conditions in all cases: Homo sapiens
[1] = test system: T-24; assay: Tested for cytotoxicity against antigen negative T-24 bladder carcinoma cells having only 3-5% antigen expression
Method in brief: (§1)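 Cytotoxicity was measured as inhibition of [75Se]selenomethionine uptake in a microplate assay, with cells incubated continuously with drug or conjugate. Antigen-positive 791T osteosarcoma cells carry about 6 × 10⁵ antigens/cell; T-24 bladder carcinoma cells carry about 3–5% of that level. Both lines were grown as monolayers in Eagle's MEM with 10% newborn calf serum and passaged using trypsin (0.25%)/EDTA (0.5%).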

[2] = test system: 791T cell line; assay: Tested for cytotoxicity against antigen positive 791T osteosarcoma cells […]; method in brief: as §1
[3] = test system: C170; assay: Tested for cytotoxicity against C170 colorectal carcinoma cell line by [75Se]selenomethionine uptake assay, in vitro
[4] = test system: 791T cell line; assay: Tested for cytotoxicity against antigen positive 791T osteosarcoma cells […]; <20% inhibition achieved; method in brief: as §1
[5] = test system: T-24; assay: Tested for cytotoxicity against antigen negative T-24 bladder carcinoma cells having only 3-5% antigen expression; <20% inhibition achieved; method in brief: as §1
[6] = test system: 791T cell line; assay: Tested for cytotoxicity against antigen positive 791T osteosarcoma cells of conjugate AH1.11 (Type H1: MSR-33); method in brief: as §1
[7] = test system: 791T cell line; assay: Tested for cytotoxicity against antigen positive 791T osteosarcoma cells of conjugate H1.11 (Type H1: MSR-33); method in brief: as §1
[8] = test system: T-24; assay: Tested for cytotoxicity against antigen negative T-24 bladder carcinoma cells of conjugate AH1.11 (Type H1: MSR-33); method in brief: as §1
[9] = test system: T-24; assay: Tested for cytotoxicity against antigen negative T-24 bladder carcinoma cells of conjugate H1.11 (Type H1: MSR-33); method in brief: as §1
[10] = test system: 791T cell line; assay: Tested for cytotoxicity against antigen positive 791T osteosarcoma cells of conjugate AH1.11 (Type H2: MSR-26); method in brief: as §1
[11] = test system: T-24; assay: Tested for cytotoxicity against antigen negative T-24 bladder carcinoma cells of conjugate AH1.11 (Type H2: MSR-26); method in brief: as §1
[12] = test system: T-24; assay: Tested for cytotoxicity against antigen negative T-24 bladder carcinoma cells of conjugate H1.11 (Type H2: MSR-26); method in brief: as §1
[13] = test system: 791T cell line; assay: Tested for cytotoxicity against antigen positive 791T osteosarcoma cells of conjugate H1.11 (Type H2: MSR-26) (less than 20% inhibition achieved); method in brief: as §1
[14] = test system: 791T cell line; assay: Tested for cytotoxicity against antigen positive 791T osteosarcoma cells […] (49% inhibition achieved at 100 micro g/mL)
[15] = test system: 791T cell line; assay: Tested for cytotoxicity against antigen positive 791T osteosarcoma cells of conjugate H1.11 (Type H2: MSR-26); method in brief: as §1
[16] = test system: 791T cell line; assay: Tested for cytotoxicity against antigen positive 791T osteosarcoma cells of conjugate H1.11 (Type H3: MSR-28); <20% inhibition achieved; method in brief: as §1
[17] = test system: T-24; assay: Tested for cytotoxicity against antigen negative T-24 bladder carcinoma cells of conjugate H1.11 (Type H3: MSR-28); <20% inhibition achieved; method in brief: as §1
[18] = test system: T-24; assay: Tested for cytotoxicity against antigen negative T-24 bladder carcinoma cells of conjugate AH1.11 (Type H3: MSR-28); 20%-40% inhibition achieved; method in brief: as §1
[19] = test system: 791T cell line; assay: Tested for cytotoxicity against antigen positive 791T osteosarcoma cells of conjugate AH1.11 (Type H3: MSR-28); <20% inhibition achieved; method in brief: as §1

Compound	IC50 [1]	IC50 [2]	IC50 [3]	further results
CCOC(=O)CCC(=O)NC[C@H]1O[C@@H](n2cc(F)c(=O)[nH]c2=O)C[C@@H]1O	> 100 µg/mL and > 280 µM	> 100 µg/mL and > 280 µM		
O=C(O)[C@H]1O[C@@H](n2cc(F)c(=O)[nH]c2=O)C[C@@H]1O			10 µg/mL and 41 µM	
NC[C@H]1O[C@@H](n2cc(F)c(=O)[nH]c2=O)C[C@@H]1O			26 µg/mL and 107 µM	
CCOC(=O)c1ccc(NC(=O)[C@H]2O[C@@H](n3cc(F)c(=O)[nH]c3=O)C[C@@H]2O)cc1				IC50 [4]: > 100 µg/mL and > 300 µM; IC50 [5]: > 100 µg/mL and > 300 µM
CCCCNC(=O)/C=C/C(=O)NC[C@H]1O[C@@H](n2cc(F)c(=O)[nH]c2=O)C[C@@H]1O	> 100 µg/mL and > 300 µM	> 100 µg/mL and > 300 µM		
O=C(O)CCC(=O)NC[C@H]1O[C@@H](n2cc(F)c(=O)[nH]c2=O)C[C@@H]1O	21 µg/mL and 62 µM	> 100 µg/mL and > 290 µM		IC50 [6]: 0.4 µg/mL and 1.1 µM; IC50 [7]: 7.1 µg/mL and 20.6 µM; IC50 [8]: 0.4 µg/mL and 1.1 µM; IC50 [9]: 5.7 µg/mL and 16.6 µM
O=C(O)/C=C/C(=O)NC[C@H]1O[C@@H](n2cc(F)c(=O)[nH]c2=O)C[C@@H]1O	79 µg/mL and 231 µM	110 µg/mL (≈ 320 µM)		IC50 [10]: > 0.5 µg/mL and > 1.5 µM; IC50 [11]: > 0.5 µg/mL and > 1.5 µM; IC50 [12]: > 10 µg/mL and > 30 µM; IC50 [13]: > 10 µg/mL; pIC50 [14]: 3.49; pIC50 [15]: < 4.52
O=C(O)c1ccc(NC(=O)[C@H]2O[C@@H](n3cc(F)c(=O)[nH]c3=O)C[C@@H]2O)cc1	100 µg/mL and 263 µM			IC50 [16]: > 3 µg/mL and > 7.9 µM; IC50 [4]: > 100 µg/mL and > 300 µM; IC50 [17]: > 3 µg/mL and > 7.9 µM; IC50 [18]: > 1 µg/mL and > 2.6 µM; IC50 [19]: > 1 µg/mL and > 2.6 µM
O=c1[nH]c(=O)n([C@H]2C[C@H](O)[C@@H](CO)O2)cc1F [FLOXURIDINE]	1 µg/mL and 4.1 µM	0.8 µg/mL and 3.2 µM	0.1 µg/mL and 400 nM	
O=c1[nH]cc(F)c(=O)[nH]1 [FLUOROURACIL]	0.5 µg/mL and 4.1 µM	0.7 µg/mL and 5.5 µM	0.3 µg/mL and 2 µM	
